Measurements from ChEMBL document CHEMBL3227946, “Antianaphylactic agents. 1. 2-(Acylamino)oxazoles” (1979).
Active and inactive are the calls of the source. The rule behind the calls is not given here.

Tests used:
Cavia porcellus [1] = assay: Antianaphylactic activity in ovalbumin/ovalbumin aerosol sensitized guinea pig bronchospasm model assessed as ratio of mean collapse time after pretreatment with compound to mean collapse time of control animal at 0.5 mg/kg, sc by Herxheimer test; format: functional; details: route subcutaneous
In short: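 Ovalbumin-sensitized male guinea pigs were given mepyramine at 0.5 mg/kg sc 0.5 h before exposure to ovalbumin aerosol (1% w/v) in a chamber. Collapse time is the time to a convulsive cough. Ratio is mean collapse time of mepyramine-treated animals over that of controls.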

[2] = Antianaphylactic activity in human chopped lung treated with atopic serum isolated from patients allergic to cocksfoot pollen assessed as inhibition of antigen-induced histamine release at 10 ug/mL after 15 mins relative to control; format: functional; details: 0.25 h
In short: (§1)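 Surgical human lung (bronchial carcinoma resections) was washed in Hank's, chopped into 0.5-mm cubes and incubated for 18 h at 18 °C with atopic serum from cocksfoot pollen-allergic patients. Tissue was washed, equilibrated in Tyrode's at 37 °C and challenged with saline pollen extract ± compound for 15 min. Histamine or SRS-A in the supernatant was bioassayed on guinea pig ileum. Values are % inhibition, mean of four samples.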

[3] = Antianaphylactic activity in human chopped lung treated with atopic serum isolated from patients allergic to cocksfoot pollen assessed as inhibition of antigen-induced slow-reacting substance of anaphylaxis release at 10 ug/mL after 15 mins relative to control; format: functional; details: 0.25 h; in short: as §1
Cavia porcellus [4] = assay: (§2) Antianaphylactic activity in ovalbumin/ovalbumin aerosol sensitized guinea pig bronchospasm model assessed as ratio of mean collapse time after pretreatment with compound to mean collapse time of control animal at 1 x 2 mg/kg, po compound administered prior to antigen challenge by Herxheimer test; format: functional
In short: (§3)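 Ovalbumin-sensitized male guinea pigs were exposed in a chamber to ovalbumin aerosol (1% w/v) until a convulsive cough; that time is the collapse time. Compound was given orally either 2 h before challenge or in two doses at 0.5 and 3 h before. Where used, mepyramine was given at 0.5 mg/kg sc 0.5 h before. Ratio is mean collapse time of treated animals over that of controls.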

Cavia porcellus [5] = assay: as §2, with “with compound in presence of mepyramine to mean” for “with compound to mean”; format: functional; in short: as §3
[6] = Antianaphylactic activity in ovalbumin sensitized albino guinea pig chopped lung assessed as inhibition of antigen-induced slow-reacting substance of anaphylaxis release at 10 ug/mL after 15 mins relative to control; format: functional, Cavia porcellus
In short: (§4)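 Lungs were perfused with Tyrode's, chopped into 0.5-mm cubes and split into 100-mg aliquots. Aliquots were challenged with antigen ± compound and rocked at 37 °C for 15 min. Unchallenged controls gave spontaneous release. Supernatant histamine or SRS-A was bioassayed on guinea pig ileum against standards. Values are % inhibition, mean of four samples.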

[7] = Antianaphylactic activity in ovalbumin sensitized albino guinea pig chopped lung assessed as inhibition of antigen-induced histamine release at 10 ug/mL after 15 mins relative to control; format: functional, Cavia porcellus; in short: as §4
Cavia porcellus [8] = assay: as §2, with “with compound in presence of mepyramine to mean” for “with compound to mean”, “animal at 2 x 100” for “animal at 1 x 2”, “2 x 100 mg/kg, po” for “1 x 2 mg/kg, po”; format: functional; in short: as §3
Rattus norvegicus = assay: Antianaphylactic activity in antiovalbumin IgE serum-treated Wistar rat at 2 x 100 mg/kg, po administered 2.5 hrs prior to ovalbumin challenge measured after 45 mins by passive cutaneous anaphylaxis test; format: functional, organism-based; design: dose 100 mg/kg; details: in the assay text read “2 hrs and again 30 mins prior to” for “2.5 hrs prior to”
In short: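 Female Wistar rats, shaved and lightly anaesthetized, received an intradermal abdominal injection of diluted rat antiovalbumin IgE serum. After 24 h they were challenged iv with ovalbumin mixed with dye. Compound was given at 2 h and again at 30 min before challenge. Rats were killed 45 min after challenge and the blue area on the inner skin surface was measured.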

Cavia porcellus [9] = assay: Antianaphylactic activity in ovalbumin/ovalbumin aerosol sensitized guinea pig bronchospasm model assessed as ratio of mean collapse time after pretreatment with compound to mean collapse time of control animal at 2 x 100 mg/kg, po compound administered prior to antigen challenge by Herxheimer test; format: functional; in short: as §3

SMILES: COc1ccc(CN(CCN(C)C)c2ccccn2)cc1 [PYRILAMINE]
- Ratio (Cavia porcellus [1]): 3.7

SMILES: CN1CCC(=C2c3ccccc3CC(=O)c3sccc32)CC1 [KETOTIFEN]
- inhibition at 10 µg/mL [2]: 23%
- inhibition at 10 µg/mL [3]: 100%
- Ratio (Cavia porcellus [4]): 4.2
- Ratio (Cavia porcellus [5]): 7.2

SMILES: CCCCN(C(=O)C(C)C)c1nc(C)co1 [ISAMOXOLE]
- inhibition (INH) [6]: 54%
- inhibition (INH) [7]: 38%
- inhibition at 10 µg/mL [2]: 23%
- inhibition at 10 µg/mL [3]: 93%
- Ratio (Cavia porcellus [8]): 5.9
- Activity (Rattus norvegicus): inactive
- Ratio (Cavia porcellus [9]): 4.6
